Experimental findings from ChEMBL document CHEMBL1649157, “Intracellular activity of antibiotics against Staphylococcus aureus in a mouse peritonitis model” (Antimicrob Agents Chemother, 2009) are described below.

Activity calls are given as the source filed them. The calls are words filed in the database; no cut-off is given here.

For data set [1], the system named is Staphylococcus aureus. The data set is described as follows: Antibacterial activity against Staphylococcus aureus E19977 infected in NMRI mouse assessed as log reduction in bacterial cfu in peritoneum at 60 mg/kg, sc administered as single dose 1 hr after infection measured after 4 hrs. It counts as functional, organism-based. More on the design: dose 60 mg/kg. The method, boiled down:
(§1)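 NMRI mice were infected i.p. with S. aureus E19977 in 5% mucin. A single dose (60 mg/kg or 10 mg/kg) was given 1, 2 or 3 h after inoculation, four mice per group. Peritoneal wash was sampled after 4 h of treatment and separated into total, extracellular and intracellular counts by lysostaphin/centrifugation. Δlog10 CFU/ml was calculated against vehicle-treated mice infected for the same time (5, 6 or 7 h).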

The test system of data set [2] is Staphylococcus aureus. Put plainly: Antibacterial activity against Staphylococcus aureus E19977 infected in NMRI mouse assessed as log reduction in bacterial cfu in peritoneum at 60 mg/kg, sc administered as single dose 2 hrs after infection measured after 4 hrs. Format: functional, organism-based. More on the design: dose 60 mg/kg. In a few lines: as §1
Data set [3] relates to Staphylococcus aureus. The data set is described as follows: Bactericidal activity against Staphylococcus aureus E19977 assessed as log reduction in cfu at 20 mg/liter upto 24 hrs by time-kill study. It counts as functional. The method, boiled down: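 In vitro kinetic model: exponential-phase bacteria at a final 10^6.3 CFU/ml were exposed to a starting concentration set to the human free peak level. Elimination followed the simulated human half-life. Samples were taken at 0, 2, 4, 6, 8, 12 and 24 h and counted on 5% blood agar (detection limit 25 CFU/ml). Growth controls were included; n = 2.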

Data set [4] deals with Staphylococcus aureus. Put plainly: Antibacterial activity against Staphylococcus aureus E19977 infected in NMRI mouse assessed as log reduction in bacterial cfu in peritoneum at 60 mg/kg, sc administered as single dose 3 hrs after infection measured after 4 hrs. Format: functional, organism-based. The arrangement: dose 60 mg/kg. The method, boiled down:
as §1

The test system of data set [5] is Staphylococcus aureus. The data set is described as follows: Antibacterial activity against Staphylococcus aureus E19977 infected in NMRI mouse assessed as log reduction in extracellular bacterial cfu in peritoneum at 60 mg/kg, sc administered as single dose 3 hrs after infection measured after 4 hrs. It counts as functional, organism-based. The arrangement: dose 60 mg/kg. In a few lines: as §1

The subject of data set [6] is Staphylococcus aureus. Put plainly: Antibacterial activity against Staphylococcus aureus E19977 infected in NMRI mouse assessed as log reduction in extracellular bacterial cfu in peritoneum at 200 mg/kg, sc administered 2 hrs after infection evry 8 hrs as three-dose regimen measured after 19 hrs. Format: functional. The note with it: route subcutaneous.
In data set [7] the test system is Staphylococcus aureus. The data set is described as follows: Antibacterial activity against Staphylococcus aureus E19977 infected in NMRI mouse assessed as log reduction in intracellular bacterial cfu in peritoneum at 60 mg/kg, sc administered as single dose 1 hr after infection measured after 4 hrs. Format: functional, organism-based. More on the design: dose 60 mg/kg. The method, boiled down:
as §1

In data set [8] the test system is Staphylococcus aureus. The data set is described as follows: Antibacterial activity against Staphylococcus aureus E19977 infected in NMRI mouse assessed as log reduction in extracellular bacterial cfu in peritoneum at 60 mg/kg, sc administered as single dose 2 hrs after infection measured after 4 hrs. Format: functional, organism-based. More on the design: dose 60 mg/kg. The method, boiled down: as §1

Data set [9] has as its system Staphylococcus aureus. Put plainly: Antibacterial activity against Staphylococcus aureus E19977 infected in NMRI mouse assessed as log reduction in intracellular bacterial cfu in peritoneum at 10 to 200 mg/kg, sc administered 2 hrs after infection measured after 4 hrs. It counts as functional, organism-based. In a few lines: (§2)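 Dose–response in i.p.-infected NMRI mice (mucin adjuvant). Single doses of 200, 60, 30, 20 or 10 mg/kg were given 2 h after inoculation, with 4–16 mice per group. Peritoneal wash was sampled 4 h later and split by lysostaphin/centrifugation into total, extra- and intracellular counts, then expressed as Δlog10 CFU/ml against log dose. Vehicle controls were plotted as 0.3 mg/kg. Hill fit (variable slope); static dose interpolated.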

Data set [10] has as its system Staphylococcus aureus. Put plainly: Antibacterial activity against Staphylococcus aureus E19977 infected in NMRI mouse assessed as log reduction in bacterial cfu in peritoneum at 10 to 200 mg/kg, sc administered 2 hrs after infection measured after 4 hrs. Format: functional, organism-based. In a few lines:
as §2

The nature of data set [11]: Half life in human at 1000 mg, po. The note with it: in vivo. It counts as ADME, organism-based.

A word on the half-life: it is how long it takes for the measured level to halve.

For the molecule `Cc1onc(-c2c(Cl)cccc2Cl)c1C(=O)N[C@@H]1C(=O)N2[C@@H]1SC(C)(C)[C@@H]2C(=O)O` [DICLOXACILLIN], the result in data set [1] and in data set [7] was Active. In addition, the result in data set [2], in data set [4], in [5] and in [8] was inactive. The FC in [3] is more than 2; in [6] it was 2. For the same molecule, the Activity entry in data set [9] and in [10] was “Dose-dependent effect” throughout. Besides, the half-life in data set [11] was 1 h.
